Reference: ChEMBL document CHEMBL3525971 (Drug Metab Dispos, 2011)

Legend:
[1] = Cmax in castrated pig plasma withdrawn from hepatic vein at 0.8 mg/kg administered as intrajejunal dose by UPLC-tandem mass spectrometry; type: ADME, organism-based, Sus scrofa; design: dose 0.8 mg/kg; conditions: male
Procedure, shortened: (§1)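 Where ketoconazole was co-dosed, it was given at 10 mg/kg at the same jejunal site 20 min before. Plasma protein-precipitated with acetonitrile and analysed by UPLC-MS/MS (finasteride-d9). AUC0-6h, Cmax and t1/2 (ln2/λz) were derived by non- or compartmental analysis.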

Plasma [2] = experiment: Drug metabolism in castrated pig plasma withdrawn from portal vein assessed as omega-hydroxy finasteride metabolite formation by UPLC-tandem mass spectrometry; type: ADME, cell-free, Sus scrofa
Procedure, shortened: (§2)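 Plasma sampled 0-6 h from portal, hepatic and femoral veins. Analysed by acetonitrile precipitation with finasteride-d9 internal standard, then UPLC-MS/MS in SRM mode, m/z 389.41 → 271.94 for the ω-hydroxy metabolite.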

[3] = Ratio of AUC in bile to plasma withdrawn from portal vein in castrated pig at 0.8 mg/kg administered as intrajejunal dose by UPLC-tandem mass spectrometry; type: ADME, organism-based, Sus scrofa; design: dose 0.8 mg/kg; conditions: male, read-out: Ratio AUC
Procedure, shortened: (§3)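 Bile collected 0-6 h and weighed; portal and hepatic vein plasma sampled. UPLC-MS/MS quantification against finasteride-d9 in SRM mode. Bile/plasma AUC ratio calculated per vein.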

[4] = Volume of distribution at steady state in castrated pig at 0.2 mg/kg, iv by UPLC-tandem mass spectrometry; type: ADME, organism-based, Sus scrofa; design: dose 0.2 mg/kg, route intravenous; conditions: male, in vivo, read-out: Vdss
Procedure, shortened: (§4)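 Femoral plasma assayed over 0-6 h by UPLC-MS/MS. CL calculated as dose/AUCVF,0-6h; Vss calculated as MRT × CL, with MRT = AUMC0-6h/AUC0-6h.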

[5] = AUC (0 to 6 hrs) in castrated pig plasma withdrawn from portal vein at 0.8 mg/kg administered as intrajejunal dose by UPLC-tandem mass spectrometry; type: ADME, organism-based, Sus scrofa; design: time < 6 hr, dose 0.8 mg/kg; conditions: male; procedure, shortened: as §1
[6] = Apparent biliary clearance in castrated pig at 0.8 mg/kg administered as intrajejunal dose 20 mins after ketoconazole administration by UPLC-tandem mass spectrometry; type: ADME, organism-based, Sus scrofa, Bile; design: dose 0.8 mg/kg; conditions: in vivo, other
[7] = AUC (0 to 6 hrs) in castrated pig plasma withdrawn from femoral vein at 0.2 mg/kg, iv by UPLC-tandem mass spectrometry; type: ADME, organism-based, Sus scrofa; design: time < 6 hr, dose 0.2 mg/kg, route intravenous; conditions: male; procedure, shortened: as §1
[8] = Cmax in castrated pig plasma withdrawn from femoral vein at 0.8 mg/kg administered as intrajejunal dose 20 mins after ketoconazole administration by UPLC-tandem mass spectrometry; type: ADME, organism-based, Sus scrofa; design: dose 0.8 mg/kg; conditions: male; procedure, shortened: as §1
[9] = Ratio of AUC in bile to plasma withdrawn from hepatic vein in castrated pig at 0.8 mg/kg administered as intrajejunal dose by UPLC-tandem mass spectrometry; type: ADME, organism-based, Sus scrofa; design: dose 0.8 mg/kg; conditions: male, read-out: Ratio AUC; procedure, shortened: as §3
Plasma [10] = experiment: Drug metabolism in castrated pig plasma withdrawn from hepatic vein assessed as omega-hydroxy finasteride metabolite formation by UPLC-tandem mass spectrometry; type: ADME, cell-free, Sus scrofa; procedure, shortened: as §2
Sus scrofa [11] = experiment: Hepatic clearance in castrated pig at 0.8 mg/kg, administered as intrajejunal dose by UPLC-tandem mass spectrometry; type: ADME, organism-based, Liver; design: dose 0.8 mg/kg; conditions: in vivo, other
Procedure, shortened: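 Portal and hepatic vein plasma measured 0-6 h by UPLC-MS/MS. Extraction ratio derived from portal versus hepatic concentrations or AUCs; CLH then obtained as EH × liver blood flow 52 ml/min/kg × measured blood/plasma ratio.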

Sus scrofa [12] = experiment: Absorption rate constant in castrated pig plasma withdrawn from femoral vein at 0.8 mg/kg administered as intrajejunal dose 20 mins after ketoconazole administration by UPLC-tandem mass spectrometry; type: ADME, organism-based; design: dose 0.8 mg/kg; conditions: in vivo, other
[13] = Total plasma clearance in castrated pig at 0.2 mg/kg, iv by UPLC-tandem mass spectrometry; type: ADME, organism-based, Sus scrofa; design: dose 0.2 mg/kg, route intravenous; conditions: male; procedure, shortened: as §4
[14] = Apparent half-life of the terminal disposition phase in castrated pig plasma withdrawn from femoral vein at 0.2 mg/kg, iv by UPLC-tandem mass spectrometry; type: ADME, organism-based, Sus scrofa; design: dose 0.2 mg/kg, route intravenous; conditions: male, read-out: t1/2 lambda z (converted); procedure, shortened: as §1
[15] = Cmax in castrated pig plasma withdrawn from portal vein at 0.8 mg/kg administered as intrajejunal dose 20 mins after ketoconazole administration by UPLC-tandem mass spectrometry; type: ADME, organism-based, Sus scrofa; design: dose 0.8 mg/kg; conditions: male; procedure, shortened: as §1
Sus scrofa [16] = experiment: Absorption rate constant in castrated pig plasma withdrawn from portal vein at 0.8 mg/kg administered as intrajejunal dose 20 mins after ketoconazole administration by UPLC-tandem mass spectrometry; type: ADME, organism-based; design: dose 0.8 mg/kg; conditions: in vivo, other
[17] = AUC (0 to 6 hrs) in castrated pig bile at 0.8 mg/kg administered as intrajejunal dose by UPLC-tandem mass spectrometry; type: ADME, organism-based, Sus scrofa; design: time < 6 hr, dose 0.8 mg/kg; conditions: male
[18] = Cmax in castrated pig plasma withdrawn from hepatic vein at 0.8 mg/kg administered as intrajejunal dose 20 mins after ketoconazole administration by UPLC-tandem mass spectrometry; type: ADME, organism-based, Sus scrofa; design: dose 0.8 mg/kg; conditions: male; procedure, shortened: as §1
[19] = Biliary excretion in castrated pig assessed as fraction of the dose excreted at 0.8 mg/kg administered as intrajejunal dose measured during 6 hrs sampling by UPLC-tandem mass spectrometry; type: ADME, organism-based, Sus scrofa; design: dose 0.8 mg/kg; conditions: male, bile, read-out: Drug excretion
[20] = Fraction unbound in pig plasma; type: ADME, cell-free, Sus scrofa
Procedure, shortened: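 Femoral-vein plasma drawn at 30 and 300 min. […] Unbound and total plasma concentrations measured by HPLC-UV at 210 nm after precipitation and solid-phase extraction, with testosterone as internal standard. Calibration range 0.003-1 µM; fraction unbound taken as Cu/Cp.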

[21] = Apparent half-life of the terminal disposition phase in castrated pig plasma withdrawn from portal vein at 0.2 mg/kg, iv by UPLC-tandem mass spectrometry; type: ADME, organism-based, Sus scrofa; design: dose 0.2 mg/kg, route intravenous; conditions: male, read-out: t1/2 lambda z (converted); procedure, shortened: as §1
Plasma [22] = experiment: Drug metabolism in castrated pig plasma withdrawn from femoral vein assessed as omega-hydroxy finasteride metabolite formation by UPLC-tandem mass spectrometry; type: ADME, cell-free, Sus scrofa; procedure, shortened: as §2
[23] = Terminal half life in castrated pig plasma withdrawn from femoral vein at 0.8 mg/kg administered as intrajejunal dose by UPLC-tandem mass spectrometry; type: ADME, organism-based, Sus scrofa; design: dose 0.8 mg/kg; conditions: male, read-out: beta t1/2 (converted)
Procedure, shortened: (§5)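 Portal, hepatic and femoral vein plasma sampled over 6 h and assayed by UPLC-MS/MS. Tmax read directly from the profiles. Terminal t1/2 calculated as ln2/λz by non- or compartmental analysis; values below LLOQ after Cmax excluded.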

[24] = Cmax in castrated pig bile at 0.8 mg/kg administered as intrajejunal dose 20 mins after ketoconazole administration by UPLC-tandem mass spectrometry; type: ADME, organism-based, Sus scrofa; design: dose 0.8 mg/kg; conditions: male
[25] = Drug excretion in castrated pig urine assessed as omega-hydroxy finasteride metabolite formation by UPLC-tandem mass spectrometry; type: ADME, tissue-based, Sus scrofa
[26] = Biliary excretion in castrated pig assessed as fraction of the dose excreted at 0.8 mg/kg administered as intrajejunal dose 20 mins after ketoconazole administration measured during 6 hrs sampling by UPLC-tandem mass spectrometry; type: ADME, organism-based, Sus scrofa; design: dose 0.8 mg/kg; conditions: male, bile, read-out: Drug excretion
[27] = Ratio of AUC in bile to plasma withdrawn from portal vein in castrated pig at 0.2 mg/kg, iv by UPLC-tandem mass spectrometry; type: ADME, organism-based, Sus scrofa; design: dose 0.2 mg/kg, route intravenous; conditions: male, read-out: Ratio AUC
Procedure, shortened: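 Bile collected 0-6 h and weighed; portal and hepatic vein plasma sampled. Analytes quantified by UPLC-MS/MS (finasteride-d9 internal standard, SRM). Bile AUC divided by plasma AUC for each vein.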

[28] = Tmax in castrated pig plasma withdrawn from portal vein at 0.8 mg/kg administered as intrajejunal dose by UPLC-tandem mass spectrometry; type: ADME, organism-based, Sus scrofa; design: dose 0.8 mg/kg; conditions: male; procedure, shortened: as §5
[29] = Tmax in castrated pig plasma withdrawn from hepatic vein at 0.8 mg/kg administered as intrajejunal dose by UPLC-tandem mass spectrometry; type: ADME, organism-based, Sus scrofa; design: dose 0.8 mg/kg; conditions: male; procedure, shortened: as §5
[30] = AUC (0 to 6 hrs) in castrated pig plasma withdrawn from femoral vein at 0.8 mg/kg administered as intrajejunal dose by UPLC-tandem mass spectrometry; type: ADME, organism-based, Sus scrofa; design: time < 6 hr, dose 0.8 mg/kg; conditions: male; procedure, shortened: as §1
[31] = Cmax in castrated pig plasma withdrawn from femoral vein at 0.8 mg/kg administered as intrajejunal dose by UPLC-tandem mass spectrometry; type: ADME, organism-based, Sus scrofa; design: dose 0.8 mg/kg; conditions: male; procedure, shortened: as §1
[32] = Drug excretion in castrated pig urine assessed as unchanged drug level at 0.8 mg/kg administered as intrajejunal dose 20 mins after ketoconazole administration measured during 6 hrs sampling by UPLC-tandem mass spectrometry; type: ADME, organism-based, Sus scrofa; design: dose 0.8 mg/kg; conditions: in vivo, other

Cmax [1]: 1000 nM | Drug metabolism (Plasma [2]): metabolite_not_detected | Kp [3]: 0.9 | Vd [4]: 0.99 L/kg | AUC(0-t) at 6 h [5]: 2.9 µM·h | CL(app) [6]: 0.01 mL/min/kg | AUC(0-t) at 6 h [7]: 1.2 µM·h | Cmax [8]: 1200 nM | Kp [9]: 14 | Drug metabolism (Plasma [10]): metabolite_not_detected | CLH (Sus scrofa [11]): 25 mL/min/kg | ka (Sus scrofa [12]): 3 h⁻¹ | clearance [13]: 7 mL/min/kg | half-life [14]: 3.4 h | Cmax [15]: 3100 nM | ka (Sus scrofa [16]): 29 h⁻¹ | AUC(0-t) at 6 h [17]: 2.5 µM·h | Cmax [18]: 1400 nM | dose excreted at 6 h [19]: 0.09% | fraction unbound [20]: 0.17 | half-life [21]: 2.6 h | Drug metabolism (Plasma [22]): metabolite_not_detected | half-life [23]: 1.6 h | Cmax [24]: 2000 nM | Drug excretion [25]: metabolite_not_detected | dose excreted [26]: 0.18% | Kp [27]: 0.9 | Tmax [28]: 0.3 h | Tmax [29]: 0.5 h | AUC(0-t) at 6 h [30]: 1.7 µM·h | Cmax [31]: 600 nM
Compound: CC(C)(C)NC(=O)[C@H]1CC[C@H]2[C@@H]3CC[C@H]4NC(=O)C=C[C@]4(C)[C@H]3CC[C@]12C [FINASTERIDE]
Ae [32]: 0.04 µmol
